Test results published in ChEMBL document CHEMBL3875207, “New derivatives of 7-chloroquinolin-4-amine with antiprotozoal activity” (Bioorg Med Chem, 2017).

Assays:
[1] = Cytotoxicity against rat L6 cells assessed as growth inhibition after 70 hrs by alamar blue assay; format: toxicity
Procedure, shortened: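 4000 L-6 cells per well in RPMI 1640 with 1% L-glutamine (200 mM) and 10% FBS. Eleven 3-fold dilutions spanning 100 to 0.002 µg/mL; 70 h incubation, controls checked microscopically. Alamar Blue added for 2 h more; fluorescence ex 536/em 588 nm. IC50 by linear regression from sigmoidal dose-inhibition curves.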

[2] = Selectivity index, ratio of IC50 for rat L6 cells to IC50 for Trypanosoma brucei rhodesiense STIB900 bloodstream forms; format: toxicity, cell-based; conditions: read-out: Ratio IC50
Procedure, shortened: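 Ratio of L-6 cytotoxicity IC50 to T. b. rhodesiense STIB900 IC50. L-6: 4000 cells in RPMI 1640 with L-glutamine and 10% FBS, 70 h, then Alamar Blue 2 h. Trypanosomes: 4×10^3 bloodstream forms in supplemented MEM with 15% horse serum, 37°C, 5% CO2, 70 h, then Alamar Blue 2-4 h. Both read by fluorescence (ex 536/em 588 nm) over eleven 3-fold dilutions, 100 to 0.002 µg/mL.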

[3] = system: Trypanosoma brucei rhodesiense; experiment: Antitrypanosomal activity against Trypanosoma brucei rhodesiense STIB900 bloodstream forms isolated from patient after 70 hrs by microplate alamar blue assay; format: functional; conditions: STIB900, 70 h
Procedure, shortened: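 MEM with 25 mM HEPES, 1 g/L extra glucose, non-essential amino acids, 0.2 mM 2-mercaptoethanol, 1 mM Na-pyruvate, 15% heat-inactivated horse serum; 4×10^3 bloodstream forms per well. Eleven 3-fold dilutions, 100 to 0.002 µg/mL; 70 h, 37°C, 5% CO2. Resazurin added, further 2-4 h; fluorescence ex 536/em 588 nm. IC50 by linear regression from sigmoidal dose-inhibition curves.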

[4] = Resistance index, ratio of IC50 for chloroquine/pyrimethamine-resistant Plasmodium falciparum K1 infected in human RBC to IC50 for chloroquine-sensitive Plasmodium falciparum NF54 infected in human RBC; format: functional
Procedure, shortened: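 Resistance index is the ratio of the IC50 against K1 to the IC50 against NF54. Both IC50s come from the 3H-hypoxanthine incorporation assay run in parallel on the two strains.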

[5] = system: Plasmodium falciparum; experiment: Antiplasmodial activity against chloroquine-sensitive Plasmodium falciparum NF54 infected in human RBC assessed as reduction in [3H]hypoxanthine incorporation preincubated for 48 hrs followed by [3H]hypoxanthine addition measured after 24 hrs by liquid scintillation counting method; format: functional
Procedure, shortened: (§1)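 Erythrocytic P. falciparum in RPMI 1640 without hypoxanthine with HEPES, NaHCO3, neomycin, Albumax (5 g/L) and washed human A+ red cells at 2.5% haematocrit, 0.3% parasitaemia. Compounds from DMSO stocks (10 mg/mL) tested as eleven 3-fold dilutions, 100 to 0.002 µg/mL. Incubation at 37°C under 4% CO2/3% O2/93% N2; 3H-hypoxanthine (0.5 µCi) added at 48 h, 24 h more, scintillation counting; IC50 by linear regression from sigmoidal curves.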

[6] = system: Plasmodium falciparum; experiment: Antiplasmodial activity against chloroquine/pyrimethamine-resistant Plasmodium falciparum K1 infected in human RBC assessed as reduction in [3H]hypoxanthine incorporation preincubated for 48 hrs followed by [3H]hypoxanthine addition measured after 24 hrs by liquid scintillation counting method; format: functional; procedure, shortened: as §1
[7] = Selectivity index, ratio of IC50 for rat L6 cells to IC50 for chloroquine-sensitive Plasmodium falciparum NF54 infected in human RBC; format: toxicity, cell-based; conditions: read-out: Ratio IC50
Procedure, shortened: (§2)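 Ratio of the IC50 in rat L-6 myoblasts to the P. falciparum IC50. L-6: 4000 cells per well, RPMI 1640 with L-glutamine and 10% FBS, 70 h, Alamar Blue 2 h, fluorescence ex 536/em 588 nm. Both use eleven 3-fold dilutions, 100 to 0.002 µg/mL.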

[8] = Selectivity index, ratio of IC50 for rat L6 cells to IC50 for chloroquine/pyrimethamine-resistant Plasmodium falciparum K1 infected in human RBC; format: toxicity, cell-based; conditions: read-out: Ratio IC50; procedure, shortened: as §2

| Compound | IC50 at 70 h [1] | selectivity ratio [2] | IC50 [3] | Ratio IC50 [4] | IC50 [5] | IC50 [6] | selectivity ratio [7] | selectivity ratio [8] |
| --- | --- | --- | --- | --- | --- | --- | --- | --- |
| COc1cc([C@@H]2c3cc4c(cc3[C@H](O)[C@H]3COC(=O)[C@H]23)OCO4)cc(OC)c1OC [PODOFILOX] | 12 nM |  |  |  |  |  |  |  |
| Nc1nc(N)nc(Nc2ccc([As]3SCC(CO)S3)cc2)n1 (centres undefined) [MELARSOPROL] | 7780 nM | 778 |  |  |  |  |  |  |
| Clc1ccc2c(NCCNCCN3CCCCCC3)ccnc2c1 | 76100 nM | 59.5 | 1280 nM | 6 | 11 nM | 66 nM | 6920 | 1150 |
| CN1CCN(CC(=O)NCCNc2ccnc3cc(Cl)ccc23)CC1 | 38000 nM | 2.08 | 18300 nM | 79.7 | 36 nM | 2870 nM | 1060 | 13.3 |
| CN1CCN(CCNc2ccnc3cc(Cl)ccc23)CC1 | 16700 nM | 24.2 | 690 nM | 5.45 | 6.6 nM | 36 nM | 2540 | 465 |
| CN1CCN(CCCNc2ccnc3cc(Cl)ccc23)CC1 | 18200 nM | 15.9 | 1140 nM | 10 | 3.1 nM | 31 nM | 5860 | 586 |
| O=C(CN1CCCC1)NCCNc1ccnc2cc(Cl)ccc12 | 46400 nM | 62.7 | 740 nM | 4.17 | 18 nM | 75 nM | 2580 | 618 |
| Clc1ccc2c(NCCN3CCCCCC3)ccnc2c1 | 13200 nM | 22.4 | 590 nM | 4.85 | 3.3 nM | 16 nM | 4010 | 827 |
| CCCN(CCC)CC(=O)NCCNc1ccnc2cc(Cl)ccc12 | 22000 nM | 23.4 | 940 nM | 2.14 | 14 nM | 30 nM | 1570 | 732 |
| O=C(CN1CCCCCC1)NCCNc1ccnc2cc(Cl)ccc12 | 14200 nM | 50.8 | 280 nM | 5 | 11 nM | 55 nM | 1290 | 258 |
| CCCN(CCC)CC(=O)N1CCN(c2ccnc3cc(Cl)ccc23)CC1 | 70500 nM | 48.3 | 1460 nM | 1.35 | 230 nM | 310 nM | 306 | 227 |
| O=C(CN1CCCCC1)NCCNc1ccnc2cc(Cl)ccc12 | 23700 nM | 18.5 | 1280 nM | 8.36 | 11 nM | 92 nM | 2160 | 258 |
| CN1CCN(CC(=O)N2CCN(c3ccnc4cc(Cl)ccc34)CC2)CC1 | 79800 nM | 39.5 | 2020 nM | 2 | 140 nM | 280 nM | 570 | 285 |
| Clc1ccc2c(N3CCN(CCN4CCCCCC4)CC3)ccnc2c1 | 25400 nM | 15.8 | 1610 nM | 1.07 | 70 nM | 75 nM | 362 | 338 |
| CCN(CC)CCCC(C)Nc1ccnc2cc(Cl)ccc12 (centres undefined) [CHLOROQUINE] | 90900 nM |  |  |  |  |  |  |  |
| Clc1ccc2c(NCCCN3CCCCCC3)ccnc2c1 | 20000 nM | 25.6 | 780 nM | 6.03 | 6.3 nM | 38 nM | 3170 | 525 |
| CCCN(CCC)CCNc1ccnc2cc(Cl)ccc12 | 14900 nM | 107 | 140 nM | 2.97 | 3.3 nM | 9.8 nM | 4530 | 1520 |
| CCCN(CCC)CCN1CCN(c2ccnc3cc(Cl)ccc23)CC1 | 56800 nM | 53.1 | 1070 nM | 0.8 | 110 nM | 88 nM | 517 | 646 |
